FLuc stim CS: FLuc activators, initial screening, artefact control for FLuc-dependent activation tests, biochemical, ATPlite luminescence. ATPlite luciferase biochemical, 10 min; 0 = ATP-free wells, 1 = DMSO control. activation factor at 10 µM. 200,000 tested, under 10 active. AID 1027, 2008;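 active = luciferase activation factor, scaled between plate controls, of at least 2 with compound at 10 µM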
Target sequence (P08659 whole entry, looked up): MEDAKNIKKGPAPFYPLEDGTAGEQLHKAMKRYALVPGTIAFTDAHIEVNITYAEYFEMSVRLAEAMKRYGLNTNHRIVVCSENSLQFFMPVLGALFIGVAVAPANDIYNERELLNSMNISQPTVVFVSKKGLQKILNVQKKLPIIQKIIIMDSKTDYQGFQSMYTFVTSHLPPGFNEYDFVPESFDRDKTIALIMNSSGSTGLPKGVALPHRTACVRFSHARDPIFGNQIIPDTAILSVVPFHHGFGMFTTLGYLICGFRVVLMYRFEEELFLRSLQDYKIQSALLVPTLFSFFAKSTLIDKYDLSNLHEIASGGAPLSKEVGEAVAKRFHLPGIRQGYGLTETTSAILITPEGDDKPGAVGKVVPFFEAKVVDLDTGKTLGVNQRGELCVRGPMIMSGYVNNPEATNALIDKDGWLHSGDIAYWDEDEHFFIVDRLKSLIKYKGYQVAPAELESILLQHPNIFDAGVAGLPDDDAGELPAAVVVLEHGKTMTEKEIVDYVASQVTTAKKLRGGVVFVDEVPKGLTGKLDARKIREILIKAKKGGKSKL
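System: Luciferase/luciferin detection reagent, cell-free biochemical luciferase assay | Medium: PBS buffer for ATP | Dosing: Test compounds dosed from 2 mM stocks in 100% DMSO | Timing: 10 min at ambient temperature | Signal: Luminescence measurement of luciferase light output | Evaluation: Luciferase activation, seen as luminescence increase over controls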
STAT1 blocker: STAT1 signaling inhibitors, primary screen, cell-based, HTS, luciferase reporter. inhibition, % at 5.5 µM. NIH 3T3 STAT1-luciferase reporter, IFN-gamma, luminescence. actives 0.35% (n = 200,000);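 active = inhibition above a set limit, the mean inhibition across all tested compounds plus 3 SD, cut at about 34% in these data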;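 note: 0% = IFN-gamma with DMSO and 100% = IFN-gamma with 300 µM nifuroxazide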
FLuc inh counter: firefly luciferase enzyme inhibitors, primary screen, artefact control for luciferase-based inhibitor screens, biochemical, luminescence, ATPLite; actives 1.5% (n = 200,000); inhibition, % at 10 µM; 10 min; AID 1006, 2008; Luciferin 4-monooxygenase (Photinus pyralis), P08659;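 active = inhibition above about 50% when tested at 10 µM, limit read from the data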
STAT3 inh: IL-6 driven STAT3 reporter inhibitors, primary screen, U3A cells, luciferase, luminescence, MLSCN library | actives 0.89% (n = 190,000) | AID 862, 2007 | inhibition, % at 5.5 µM | IL-6 STAT3-luciferase reporter; host cell line lacks STAT1;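 active = inhibition above the mean inhibition across all screened compounds plus 3 SD, cut at about 44% in these data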;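 note: 0% = DMSO only wells and 100% = 100 µM nifuroxazide control wells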
STAT1 act-1: STAT1 signaling activators, primary screen, cell-based, HTS, luciferase reporter; activation (% of control), % at 5.5 µM; NIH 3T3 STAT1-luciferase reporter, IFN-gamma, luminescence; 100% = IFN-gamma alone, no compound; actives 2.6% (n = 200,000); AID 932, 2007;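 active = activation above the screen-wide mean activation plus 3 SD, cut at about 130% in these data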;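 note: raw ratio to IFN-gamma control signal so 100% means no change and 0% no light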
STAT3 act-1: IL-6 driven STAT3 reporter potentiators, primary screen, U3A cells, luciferase, luminescence, MLSCN library. AID 871, 2007. activation (% of control), % at 5.6 µM. IL-6 STAT3-luciferase reporter; 100% = signal with IL-6 EC80 alone. actives 0.91% (n = 190,000);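 active = activation above the screen-wide mean of compound activation plus 3 SD, cut at about 130% in these data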;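 note: 0% = background luminescence of wells with medium and substrate only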
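Material: STAT3-luciferase reporter U3A cells. Controls: IL-6-treated wells, 100% activation. Read-out: % activation versus median of IL-6-stimulated wells. Probe or stimulus: IL-6 stimulus at 33 ng/mL final. Timing: compound 1 h, then IL-6 6 h at 37 °C. Signal: reporter luminescence signal.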
STAT3 act-2: STAT3 reporter potentiators, retest of hits, confirmation, U3A cells, luciferase, luminescence; shares compounds with STAT3 act-1; IL-6 potentiation; U3A cells lack STAT1; 100 means same as IL-6 alone; potentiation (% of control), % at 5.7 µM; actives 64% (n = 1,200); AID 1267, 2008;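 active = percent activation of the STAT3 luciferase reporter above a set limit taken from the earlier primary screen, cut at about 130% in these data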;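 note: 0% = background signal of medium plus substrate and 100% = median of IL-6 with DMSO wells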
NFkB act STAT3ct: NF-kB reporter activators in human cells, counter-screen for STAT3 activator project. shares compounds with STAT3 act-1. NF-kappaB reporter activation. activation (% of control), % at 5.7 µM. actives 11% (n = 1,200); in the data active = activation above about 120%;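 note: reporter induced by TNF-alpha stimulation; 100% = median of stimulated DMSO wells and 0% = no signal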
STAT1 act-2: STAT1 reporter activators, IFN-gamma induced, counter-screen for STAT3 activator project, cell-based, NIH 3T3, luciferase luminescence; shares compounds with STAT3 act-1; NIH 3T3 STAT1-luciferase reporter; activation (% of control), % at 5.7 µM; actives 13% (n = 1,200); AID 1318, 2008;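 active = activation above the solvent-only control well mean plus 3 SD, set per screening run, cut at about 120% in these data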;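 note: 100% = IFN-gamma with DMSO median signal so 100% means no change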
Numbers without * were called inactive; / = not tested or not shown. A selection: hits, their analogues and other compounds. The true share with any hit is near 4.9%.

SMILES	FLuc stim CS	STAT1 blocker	FLuc inh counter	STAT3 inh	STAT1 act-1	STAT3 act-1	STAT3 act-2	NFkB act STAT3ct	STAT1 act-2
CCCNC(=O)c1ccc(C2SCC(=O)N2CCc2ccccc2)cc1 (stereo not given)	1	-0.5	-3.1	-4.3	100.4	103.7	/	/	/
O=C1c2ccccc2C(=O)N1CCC1=CCCCC1	1	-22.7	0.3	-41.2	120.7	141.5*	120.9	122.4*	131.5*
OCC1(Cc2ccccc2)CCN(CCCC2CCCC2)CC1	1	-0.6	-4.5	5.4	98.6	98.2	/	/	/
Cc1ccc2oc(=O)c3cc(C(=O)Nc4cc(-c5cccc(F)c5)no4)sc3c2c1	1.1	12.5	-5.1	-2.3	88.6	101.9	/	/	/
COc1cc2c(cc1NC(=O)c1ccncc1)oc1ccccc12	1.1	-18.2	-5.6	-60.5	116.7	154.8*	136.6*	104.9	119.7
Cc1cc(NC(=O)C(C)C)n(-c2nc3ccccc3s2)n1	0.9	-23.9	11.2	-40.3	120.5	142.8*	163.1*	116.3	117.0
COc1ccc(CN2CCN(C(=O)C3CCC(CNS(=O)(=O)c4ccc(C)cc4)CC3)CC2)c(OC)c1OC (stereo not given)	1.1	12.6	-5.1	10.2	86.5	97.2	/	/	/
CCn1c(C)nc2cc(C#N)ccc21	1.1	-4.3	-6.1	11.5	102.6	95.8	/	/	/
Cc1[nH]ccc(=O)c1Oc1ncc(C(F)(F)F)cc1Cl	1	0.5	-2.6	6.4	98.5	97.6	/	/	/
CCCn1c(C)cc(C(=O)COC(=O)c2cc(S(=O)(=O)NCC(C)C)c(Cl)cc2Cl)c1C	1	2.6	-3.5	-6.8	97.6	109.8	/	/	/
O=C(NN=C1CCCCCCC1)c1ccc2ccccc2n1	1	-12.1	4.8	-62.9	109.8	153.8*	139.8*	107.1	118.8
CC1(C)CC(=O)C2=C(C1)N(c1ccccc1C#N)C(N)=C(C#N)C2c1cccs1 (stereo not given)	1.1	2.3	-5.2	-46.5	100.6	140.2*	149.3*	112.0	106.3
O=C(NN=C1CCCCCCC1)c1ccccn1	1	-20.8	-2.8	-6.4	118.7	108.0	/	/	/
CCOC(=O)N1CCN(S(=O)(=O)c2ccc(F)c(C(=O)Nc3cccc(Cl)c3C)c2)CC1	1	12.2	-3.1	20.2	88.9	85.3	/	/	/
Cc1nn(-c2ccccc2)c(N)c1C(O)(CC(=O)C(F)(F)F)C(F)(F)F (stereo not given)	1	12.8	-2.7	8.3	88.8	93.2	/	/	/
CCC(=O)N1CCc2cc(S(=O)(=O)CCC(=O)Nc3ccc(C)cn3)ccc21	1.1	0.4	-7.4	3.0	97.7	103.6	/	/	/
CCN(CC)CCNC(=O)c1cn(-c2ccccc2)nc1-c1cccs1	1	-1.1	-2.8	-6.0	101.0	102.4	/	/	/
Cn1nc(-c2ccc(Cl)cc2)c2cc(C(=O)NCCN3CCOCC3)sc21	1	11.7	-2.2	-43.0	89.4	145.4*	152.0*	105.2	99.4
Cn1c(=O)c(C(=O)Nc2ccccn2)c(O)c2ccccc21	0.3	-23.4	66.8*	-44.1	121.4	139.3*	178.4*	115.3	181.4*
O=C(Nc1nc(-c2ccc(Oc3ccccc3)cc2)cs1)C1=COCCO1	1	6.6	-4.3	6.0	94.0	94.4	/	/	/
O=C(CSc1nc2ccccc2o1)Nc1nc2ccc(Br)cc2s1	1.1	-3.8	-5.3	13.9	103.4	92.9	/	/	/
Cc1cccc(NC(=O)CSc2nc3c([nH]c4ccccc43)c(=O)n2C)c1	1	19.2	-1.8	-39.7	82.4	146.5*	135.0*	95.0	87.0
Cc1ccc(-n2[nH]c(C)c(C=NC34CN5CN(CN(C5)C3)C4)c2=O)cc1C	1.1	1.0	-5.4	-4.3	99.0	103.8	/	/	/
Cc1cc(C)nc(SC2CCCCC2O)n1 (stereo not given)	1.1	4.7	-5.5	-41.4	97.3	135.8*	112.3	96.9	99.0
COc1ccc(CSc2nnc3[nH]c(=O)cc(N)n23)cc1	0.9	-2.3	7.0	-1.0	99.1	104.8	/	/	/
SMILES	FLuc stim CS	STAT1 blocker	FLuc inh counter	STAT3 inh	STAT1 act-1	STAT3 act-1	STAT3 act-2	NFkB act STAT3ct	STAT1 act-2
Cc1cc(C)c2oc(-c3ccc(Cl)c(NC(=O)c4ccc(C#N)cc4F)c3)nc2c1	1	-11.1	2.9	-81.4	110.2	173.2*	165.2*	100.8	108.3
CC(C)c1onc(C(=O)NC(C)c2ccccc2)c1[N+](=O)[O-] (stereo not given)	1	7.1	4.9	-0.3	93.8	105.7	/	/	/
COc1ccccc1C(=O)NNC(=O)C(=O)NC(C)(C)C	1	-1.8	4.1	-48.2	100.1	143.3*	144.3*	95.6	96.9
C=CCSc1n[nH]c(-c2ccccc2)n1	0.9	-11.1	6.3	18.3	110.3	88.9	/	/	/
COc1ccc(C)cc1N(C(=O)COc1ccccc1)c1nc2ccccc2s1	1	10.1	-2.8	-43.0	91.0	137.0*	145.5*	100.6	100.8
COc1ccc(-c2nnc(Nc3nc4c(OC)cccc4s3)o2)cc1	0.8	-7.0	22.8	-68.7	106.4	159.1*	136.5*	100.6	104.5
Cc1ccc(CSc2nc3ccccc3cc2C=O)cc1	1	-1.4	-3.1	-104.1	101.3	193.4*	152.9*	109.0	101.9
COc1ccc2c(=O)c(N3C(=O)c4ccccc4C3=O)coc2c1	1	3.5	4.0	1.4	96.8	101.1	/	/	/
CCC(C)Sc1nc2c([nH]c3ccccc32)c(=O)n1C (stereo not given)	1.1	12.3	-7.0	-75.1	88.8	165.5*	124.3	103.4	100.1
COc1cccc(NC(=O)CSc2nc3c([nH]c4ccccc43)c(=O)n2C)c1	1	22.6	-1.5	-31.7	79.3	138.9*	124.0	100.3	89.9
O=S(=O)(NCC1NCCc2ccccc21)c1ccccc1 (stereo not given)	1.1	-8.1	-7.3	19.4	107.5	87.0	/	/	/
Nn1cnnc1N/N=C\c1ccc(-c2ccccc2[N+](=O)[O-])o1	0.9	-20.5	8.4	-49.6	118.5	146.8*	104.8	103.5	101.2
COc1ccccc1NC(=O)COC(=O)Cc1c[nH]c2ccccc12	1	19.6	-2.3	-51.4	81.7	140.7*	141.9*	109.1	95.8

High-throughput results deposited in PubChem by several laboratories.
